Laboratory results from ChEMBL document CHEMBL4689842, “EUbOPEN Chemogenomics Library wave 1” (2021).
Values joined by “and” are separate entries in the source; they are usually repeats but may differ in a detail not shown here. Equal entries are not always repeated.

Key:
Type in all cases: toxicity, cell-based
U2OS [1] = test: Incucyte cell viability with U2OS; details: human, 10 µM, compound concentration 10 uM; note: filed as whole numbers so only -1 and 0 and 1 occur
HEK-293T [2] = test: Multiplex assay against HEK293T; details: human, 10 µM, compound concentration 10 uM;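 for Population Tubulin-Different-Phenotype (%): share of the cells with healthy nuclei that show this phenotype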
Procedure, shortened: (§1)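 Cells stained live at seeding with Hoechst33342, BioTracker Green Microtubule Cytoskeleton Dye, MitoTracker Red and Annexin V Alexa Fluor 680 were imaged on a CQ1 microscope at 37°C and 5% CO2 after compound addition. Their classification by CellPathfinder machine-learning gating ran from Hoechst high-intensity objects versus normal cells, to healthy, pyknosed or fragmented nuclei among normal cells, to mitotic or apoptotic among pyknosed cells. Tubulin, mitochondrial-mass and membrane-permeability phenotypes are per cents of healthy-nucleus cells.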

HEK-293T [3] = test: Incucyte cell viability with HEK293T; details: human, 10 µM, compound concentration 10 uM; note: filed as whole numbers so only -1 and 0 and 1 occur
Fibroblast = test: Incucyte cell viability with human fibroblast; details: 10 µM, compound concentration 10 uM; note: filed as whole numbers so only -1 and 0 and 1 occur
U2OS [4] = test: Multiplex assay against U2OS; details: human, 12 h, 10 µM, compound concentration 10 uM; procedure, shortened: as §1
[5] = 0 h, replicate number 1, timepoint 0 hours
[6] = 6 h, replicate number 1, timepoint 6 hours
[7] = 12 h, replicate number 1, timepoint 12 hours
[8] = 18 h, replicate number 1, timepoint 18 hours
[9] = 24 h, replicate number 1, timepoint 24 hours

O=C(O)c1ccc2c(c1)nc(Nc1cccc(Cl)c1)c1ccncc12 [SILMITASERTIB]
Growth Rate (U2OS [1]; [5]): 0
Growth Rate (U2OS [1]; 0 h, replicate number 2, timepoint 0 hours): 1
Growth Rate (U2OS [1]; [6]): 1
Growth Rate (U2OS [1]; 6 h, replicate number 2, timepoint 6 hours): 0
Growth Rate (U2OS [1]; [7]): 0
Growth Rate (U2OS [1]; [8]): 0
Growth Rate (U2OS [1]; [9]): 0
Population Apoptotic (%) (HEK-293T [2]; 12 h, replicate 1): 24% and 17%
Population Fragmented Nuclei (%) (HEK-293T [2]; 12 h, replicate 1): 14% and 17%
Population Healthy Nuclei (%) (HEK-293T [2]; 12 h, replicate 1): 67% and 65%
Population Hoechst High Intensity Objects (%) (HEK-293T [2]; 12 h, replicate 1): 10% and 15%
Population Membrane Permeable-Phenotype (%) (HEK-293T [2]; 12 h, replicate 1): 8% and 6%
Population Mitochondria Different-Phenotype (%) (HEK-293T [2]; 12 h, replicate 1): 5% and 4%
Population Mitotic Cells (%) (HEK-293T [2]; 12 h, replicate 1): 76% and 82%
Population Normal (%) (HEK-293T [2]; 12 h, replicate 1): 89% and 84%
Population Pyknosed Nuclei (%) (HEK-293T [2]; 12 h, replicate 1): 17%
Population Tubulin-Different-Phenotype (%) (HEK-293T [2]; 12 h, replicate 1): 7% and 6%
Total Cell Count (HEK-293T [2]; 12 h, replicate 1): 624 and 579
Population Apoptotic (%) (HEK-293T [2]; 12 h, replicate 2): 11% and 7%
Population Fragmented Nuclei (%) (HEK-293T [2]; 12 h, replicate 2): 8% and 10%
Population Healthy Nuclei (%) (HEK-293T [2]; 12 h, replicate 2): 84% and 85%
Population Hoechst High Intensity Objects (%) (HEK-293T [2]; 12 h, replicate 2): 3% and 2%
Population Membrane Permeable-Phenotype (%) (HEK-293T [2]; 12 h, replicate 2): 4% and 1%
Population Mitochondria Different-Phenotype (%) (HEK-293T [2]; 12 h, replicate 2): 9%
Population Mitotic Cells (%) (HEK-293T [2]; 12 h, replicate 2): 88% and 92%
Population Normal (%) (HEK-293T [2]; 12 h, replicate 2): 96% and 97%
Population Pyknosed Nuclei (%) (HEK-293T [2]; 12 h, replicate 2): 6% and 3%
Total Cell Count (HEK-293T [2]; 12 h, replicate 2): 1391 and 1841
Population Apoptotic (%) (HEK-293T [2]; 24 h, replicate 1): 28% and 16%
Population Fragmented Nuclei (%) (HEK-293T [2]; 24 h, replicate 1): 14%
Population Healthy Nuclei (%) (HEK-293T [2]; 24 h, replicate 1): 77% and 74%
Population Hoechst High Intensity Objects (%) (HEK-293T [2]; 24 h, replicate 1): 6% and 14%
Population Membrane Permeable-Phenotype (%) (HEK-293T [2]; 24 h, replicate 1): 10%
Population Mitochondria Different-Phenotype (%) (HEK-293T [2]; 24 h, replicate 1): 5% and 3%
Population Mitotic Cells (%) (HEK-293T [2]; 24 h, replicate 1): 71% and 84%
Population Normal (%) (HEK-293T [2]; 24 h, replicate 1): 93% and 85%
Population Pyknosed Nuclei (%) (HEK-293T [2]; 24 h, replicate 1): 8% and 9%
Population Tubulin-Different-Phenotype (%) (HEK-293T [2]; 24 h, replicate 1): 5% and 15%
Total Cell Count (HEK-293T [2]; 24 h, replicate 1): 718 and 592
Population Apoptotic (%) (HEK-293T [2]; 24 h, replicate 2): 9% and 4%
Population Fragmented Nuclei (%) (HEK-293T [2]; 24 h, replicate 2): 15% and 30%
Population Healthy Nuclei (%) (HEK-293T [2]; 24 h, replicate 2): 79% and 67%
Population Hoechst High Intensity Objects (%) (HEK-293T [2]; 24 h, replicate 2): 7% and 4%
Population Membrane Permeable-Phenotype (%) (HEK-293T [2]; 24 h, replicate 2): 9% and 4%
Population Mitochondria Different-Phenotype (%) (HEK-293T [2]; 24 h, replicate 2): 6% and 0%
Population Mitotic Cells (%) (HEK-293T [2]; 24 h, replicate 2): 90% and 95%
Population Normal (%) (HEK-293T [2]; 24 h, replicate 2): 92% and 95%
Population Pyknosed Nuclei (%) (HEK-293T [2]; 24 h, replicate 2): 4% and 1%
Total Cell Count (HEK-293T [2]; 24 h, replicate 2): 1562 and 3163
Growth Rate (HEK-293T [3]; [5]): 0
Growth Rate (HEK-293T [3]; [6]): 0
Growth Rate (HEK-293T [3]; [7]): 0
Growth Rate (HEK-293T [3]; [8]): 0
Growth Rate (HEK-293T [3]; [9]): 0
Growth Rate (Fibroblast; [5]): 0
Growth Rate (Fibroblast; [7]): 1
Growth Rate (Fibroblast; [8]): 0
Growth Rate (Fibroblast; 18 h, replicate number 2, timepoint 18 hours): 1
Growth Rate (Fibroblast; [9]): 0
Growth Rate (Fibroblast; 24 h, replicate number 2, timepoint 24 hours): 1
Population Apoptotic (%) (U2OS [4]; replicate 1): 50% and 36%
Population Fragmented Nuclei (%) (U2OS [4]; replicate 1): 5%
Population Healthy Nuclei (%) (U2OS [4]; replicate 1): 87% and 85%
Population Hoechst High Intensity Objects (%) (U2OS [4]; replicate 1): 4%
Population Membrane Permeable-Phenotype (%) (U2OS [4]; replicate 1): 11% and 8%
Population Mitotic Cells (%) (U2OS [4]; replicate 1): 50% and 63%
Population Normal (%) (U2OS [4]; replicate 1): 95%
Population Pyknosed Nuclei (%) (U2OS [4]; replicate 1): 7%
Population Tubulin-Different-Phenotype (%) (U2OS [4]; replicate 1): 19% and 32%
Total Cell Count (U2OS [4]; replicate 1): 163 and 151
Population Apoptotic (%) (U2OS [4]; replicate 2): 33%
Population Fragmented Nuclei (%) (U2OS [4]; replicate 2): 6% and 8%
